Among the data in ChEMBL document CHEMBL4513216, “Probing the Open Global Health Chemical Diversity Library for Multistage-Active Starting Points for Next-Generation Antimalarials” (ACS Infect Dis, 2020) are cytotoxicity values, retold here.

The structures appear in SMILES notation.

The data set in a line: Toxicity liver stage against HepG2, at 10uM. The data set is classed as cell-based. The arrangement: test concentration 10 uM, cell line HepG2-A16-CD81EGFP. The following applies: human, HepG2-A16-CD81EGFP cells; read-out: INHIBITION
Summed up: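 Uninfected HepG2-A16-CD81EGFP cells, 3 × 10^3 per well, 1536-well, plated on prespotted compound at 10 μM final, parasite-free screening media added to match infected plates; puromycin 10 μM positive, DMSO 0.5% negative; run in parallel with 48 h PbLuc assay at 37 °C, 5% CO2; viability by CellTiter-Glo luminescence, normalized to controls.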
For the compound `O=C(NCCO)c1cc(-c2ccc3c(c2)CCO3)n[nH]1`, the cytotoxicity at 10 µM was -11.9%. The same measure for `Cn1c(CN2CCOCC2)cc(=O)c(O)c1CN1CCCC1`: -1.07%; for `COc1ncccc1C(=O)N1CC(c2nc(-c3cccs3)no2)C1`: -21.5%. Take `Cc1nccn1-c1ccc(=O)n(CCNC(=O)c2ccccn2)n1`: the cytotoxicity at 10 µM is -11.3%. The same measure for `CCOCc1cnc2n1CCN(C(=O)C1=CCCC1)C2C` (configuration not stated): -2.42%. For `CN(C)CC(=O)N1C[C@@H](Oc2ccccn2)[C@H]2OCCC[C@H]21`, the cytotoxicity at 10 µM was determined as 9.11%. Consider `CCc1ccc(-n2nnc(C(=O)O)c2-c2ccncc2)cc1`, for which the cytotoxicity at 10 µM turned out to be 3.02%. Take `O=C(Cn1ccc2ccc(F)cc21)NCc1ccc(C(=O)O)cc1`: the cytotoxicity at 10 µM was 6.86%. The figure for `CC(=O)c1c(O)n(C)c2ccc(F)cc12` is 6.76%; for `Cn1ncc(C(=O)O)c1C(=O)Nc1nc2ccc(Br)cc2s1` it is 12.5%.

For `CC(C)c1cc(C(=O)NCCc2nc(-c3ccncc3)n[nH]2)[nH]n1`, the cytotoxicity at 10 µM is -0.01%. The same measure for `Nc1no[n+]([O-])c1C(=O)NCc1ccco1`: 2.94%; for `Cc1cc(N2CCN(C(=O)c3cccnc3)CC2)nc(C)n1`: 4.28%; for `NC(=O)c1cn[nH]c1C1CCCN1C(=O)c1ccccc1` (configuration not stated): 0.00505%.

With `CC(C)Nc1nnc(SCc2nnc(C(C)(C)C)o2)s1`, the cytotoxicity at 10 µM is -0.386%. The figure for `O=c1oc(-c2cccs2)nn1CC1(O)CCCCC1` is 8.52%; for `CC(C)c1nc(C2CCCN2C(=O)c2cc(Cl)c[nH]2)no1` (configuration not stated) it is 0.585%. The figure for `N#Cc1ccc(S(=O)(=O)NC(=O)C2CC(c3ccccc3)=NO2)cc1` (configuration not stated) is 0.462%; for `COCC(O)CN1CCC(NC(=O)c2cccc(C)c2)CC1` (configuration not stated) it is 1.44%; for `COc1ccc(Br)cc1S(=O)(=O)N(C)Cc1ccc(N(C)C)cc1` it is -7.59%. Turning to `O=C(NCCNc1ncccn1)NCCSC(F)(F)F`, the cytotoxicity at 10 µM was determined as 5.81%. The figure for `CSC(C)C(=O)NS(=O)(=O)CCc1ccccc1` (configuration not stated) is 2.88%. The figure for `Cc1cc(NC(=O)NC(C)CO)ccc1OCC(F)(F)F` (configuration not stated) is 5.2%; for `CC(C)(C)c1nc(CNc2cc3c(cc2Cl)NC(=O)CO3)no1` it is -0.438%; for `N#Cc1cccc(OCc2ccoc2C(=O)N2CCCCCC2)c1` it is 9.91%. The same measure for `CC(=O)c1ccc(C(=O)NCc2ccnc(N(C)C)n2)cc1`: 0.69%; for `CCN(C)C(=O)NCC1(CN2CCOCC2)CCCCC1`: -5.18%. For `CCNC(=O)NC(=O)CNC(C)(CC)c1nccs1` (configuration not stated), the cytotoxicity at 10 µM came to 7.93%. The same measure for `O=c1[nH]c(CN2CCN(CC(F)(F)F)CC2)nc2ccccc12`: 10.2%; for `CC(=O)c1cccc(OCCCC(=O)N(C)Cc2cscn2)c1`: 0.175%; for `CC(C(=O)Nc1ccc(Cl)cn1)N1CCc2nn(C)c(=O)cc2C1` (configuration not stated): 4.81%. For the compound `CS(=O)(=O)c1ccc(OCCNCc2cccc(Cl)c2)cc1`, the cytotoxicity at 10 µM is -4.43%. In the case of `CCc1csc(C2CCCN(C(=O)c3ccncc3)C2)n1` (configuration not stated), the cytotoxicity at 10 µM is 5.9%. As for `CC(C)(CNC(=O)C(C)(C)c1ccccc1F)C(N)=O`, the cytotoxicity at 10 µM stood at 6.38%. With `CCS(=O)(=O)c1ccccc1C(=O)NCC1Cc2ccccc2O1` (configuration not stated), the cytotoxicity at 10 µM was -0.561%. The same measure for `O=C(NCCO)NCC(c1ccccc1)N1CCc2sccc2C1` (configuration not stated): 1.96%. The same measure for `CC(NC(=O)Nc1nccs1)c1ccncc1` (configuration not stated): -9.98%. As to `Cc1nc(NC(=O)COCC(F)(F)F)ccc1Br`, the cytotoxicity at 10 µM was found to be 9.44%. The same measure for `CN(CC(=O)NCC(=O)Nc1ccc(F)cc1)Cc1cccs1`: 0.369%; for `N#Cc1cccc(S(=O)(=O)NC(=O)COCC(F)(F)F)c1`: -0.828%. The same measure for `CNC(=O)c1cccnc1N1CCC(OCc2ccccc2)CC1`: 2.49%; for `CCN(Cc1cccc(F)c1)c1ccc2nnnn2n1`: 15.4%; for `N#Cc1ccc(NCCCOCC2CCCO2)c(F)c1` (configuration not stated): 0.536%.

On to `CSC(C)(C)CNC(=O)NCC[S+]([O-])c1ccccc1F` (configuration not stated), for which the cytotoxicity at 10 µM is -11.6%.

Turning to `c1ccc(-c2noc(C3CCN(CCn4cccn4)CC3)n2)cc1`, the cytotoxicity at 10 µM worked out at 2.86%. The figure for `Cc1c(C(=O)NCC2CCN(C)C2)n(C)c2c(C)cccc12` (configuration not stated) is 10.1%; for `Cc1n[nH]c(C)c1CCN(C)C(=O)c1ccc(CN2CCCCC2)cc1` it is -9.9%; for `Cc1cccc(NC(=O)N2CCOCC(CN(C)C)C2)c1C` (configuration not stated) it is 14.7%. The figure for `Cc1ccc(F)cc1-n1c(COC(C)C)n[nH]c1=O` is 4.72%; for `CSc1ccc(C(=O)C2CCCN(C(=O)CCn3cnnn3)C2)cc1` (configuration not stated) it is 6.03%. The figure for `C=C(C)COc1ccc(C(=O)NCC2CC(CC)=NO2)cc1` (configuration not stated) is -48.2%; for `COc1ccccc1OC1CCN(Cc2cccnc2)CC1` it is -1.7%. As to `Cc1cc(C)c2c(C(=O)N(C)C)cc(-c3cnc(N)nc3)nc2c1`, the cytotoxicity at 10 µM was -8.87%. On to `CN1CCC(N(C)C[C@H]2CC[C@@H](Cc3ccc4occc4c3)O2)CC1`, for which the cytotoxicity at 10 µM is -9.27%. The same measure for `COc1cc(NC2CCS(=O)(=O)CC2)ncn1`: -3.71%; for `COc1ncc(CN(C)C(C)c2cccnc2)cn1` (configuration not stated): 13%. For `C[C@@H]1CN(Cc2nc(C(N)=O)no2)CC[C@@]1(O)C1CC1`, the cytotoxicity at 10 µM was -50.3%. The figure for `CC(C)=CCN1CCc2onc(-c3ccc(F)c(F)c3)c2C1` is 5.67%. Take `CN(Cc1csc(-c2cccs2)n1)Cc1ncccc1C(=O)O`: the cytotoxicity at 10 µM was -11.5%. The same measure for `CCc1cnc(C)nc1NCC(O)CN1CCCCCC1` (configuration not stated): 3.26%. The figure for `CCc1cc(NCCc2cc(F)cc(F)c2)n2nccc2n1` is 19.5%; for `Cc1ccc(CN2CCN(Cc3ccc4nonc4c3)CC2=O)cc1` it is -1.9%.

For `C[C@@H]1CN(Cc2nnc(-c3cccnc3)o2)CC[C@]1(C)O`, the cytotoxicity at 10 µM was found to be 10.1%. The same measure for `O=C(Cc1ccccn1)N1CCc2nc(-c3cnccn3)nc(O)c2C1`: 2.83%; for `CN(Cc1noc(C2CC2)n1)C1CCCN(c2cccnn2)C1` (configuration not stated): -2.66%; for `CCn1cc(CN2CCCN(C(=O)CCSC)CC2)cn1`: -1.11%. The figure for `CCc1c(C(=O)N2CCCC(N(C)C)C2)cnn1C(C)(C)C` (configuration not stated) is -0.088%; for `CCOCCCn1c(NC(=O)c2cc(C)no2)nc2ccccc21` it is -5.69%. `Cc1cc(C2CCCN2Cc2ccc(S(=O)(=O)N(C)C)o2)on1` (configuration not stated): the cytotoxicity at 10 µM is -4.11%. The same measure for `Cc1nn(C)c(N(C)C)c1CNCCCN(C(C)C)S(C)(=O)=O`: 1.07%; for `CN(C)c1cc2c(nn1)CCN(C(=O)Cc1ccc3c(c1)CCC3)C2`: -5.98%; for `Cc1nc(C2CCCN2Cc2ccn(C)c(=O)c2)no1` (configuration not stated): -12.9%. The same measure for `Cn1cnc2c1CCN(Cc1csc(-c3ccco3)n1)C2`: -17.4%; for `Cc1ccc(O)c(C(=O)N2CCCC(NC(=O)C(C)C)C2)c1` (configuration not stated): -0.988%. The same measure for `Cc1cnn(CC2CCCN2C(=O)c2ccccc2-n2cccn2)c1` (configuration not stated): -4.16%; for `COc1ccc(-c2nnc(CNCCn3cc(C)cn3)o2)cc1`: 1.32%; for `Cc1cc(C)n(CC2CN(Cc3noc(C)n3)CCO2)n1` (configuration not stated): 0.305%. Consider `CCCS(=O)(=O)NC1CCN(c2nnc(C)c(C)c2C#N)CC1`, for which the cytotoxicity at 10 µM is 3.28%.

Take `Cc1noc(C(C)C)c1C(=O)NCc1cccc(N(C)C)c1`: the cytotoxicity at 10 µM was -1.91%. For `CN(C)c1cc(CNC(=O)Nc2ccc(S(C)(=O)=O)nc2)ccn1`, the cytotoxicity at 10 µM turned out to be 0.71%. The figure for `CC(C)(C)n1cc(C(=O)N2CCCN(Cc3cccs3)CC2)cn1` is -5.95%; for `CNc1nc(CNC(=O)Nc2ccccc2SC)cs1` it is -7.95%; for `O=C(CCCc1ncc(-c2ccccc2)o1)N1CCN(CCO)CC1` it is -4.69%. The figure for `OC(COc1ccccc1)CN1CCc2c(ncn2C2CC2)C1` (configuration not stated) is 2.48%; for `Cc1cc(C)n(CC2CCCCN2C(=O)c2ccc3nncn3c2)n1` (configuration not stated) it is 0.168%; for `CC(=O)N1CCN(C(=O)C(C)n2cncn2)CC1` (configuration not stated) it is 1.64%.

Regarding `CCc1n[nH]c(C2CN(C(=O)c3ccsc3)CCO2)n1` (configuration not stated), the cytotoxicity at 10 µM worked out at 2.24%.

Regarding `CCn1nc(C)cc1C(=O)Nc1cc(F)ccc1OCC1CCCO1` (configuration not stated), the cytotoxicity at 10 µM was 2.89%. The figure for `Cc1ccnn1CCC(=O)N1CCCC1c1cc2cccnc2[nH]1` (configuration not stated) is 9.17%; for `Cc1occc1C(=O)N1Cc2nccn2CC(CN2CCOCC2)C1` (configuration not stated) it is -117%; for `O=C(NCc1ccco1)[C@@H]1CC[C@@H]2[C@@H](CCN2Cc2ccc(F)cc2)O1` it is -0.748%. The figure for `O=C(C1CCC1)N1C[C@@H]2CCN(c3cccnc3)C[C@@H]2C1` is -2.13%; for `CNC(=O)[C@@H](c1ccccc1OC)N1CCC[C@H]1C(=O)NCCN(C)C` it is -5.12%; for `CS(=O)(=O)N[C@@H]1CN(Cc2ccco2)C[C@@H]2CCCO[C@@H]21` it is 6.15%. As for `CN(C)[C@@H]1CN(C(=O)Cc2ccc(F)cc2)[C@@H]2CCCO[C@H]12`, the cytotoxicity at 10 µM is 3.88%. The figure for `CO[C@@H]1CCN(Cc2cnn(C)c2)[C@@H]2CN(Cc3cccnc3)C[C@@H]21` is 8.47%; for `O=C(Nc1ccccc1)[C@H]1C[C@H]2CN(S(=O)(=O)c3ccccc3)C[C@@H]1O2` it is 5.8%.
